Results taken from ChEMBL document CHEMBL1121608, “Modification of the 5' position of purine nucleosides. 2. Synthesis and some cardiovascular properties of adenosine-5'-(N-substituted)carboxamides” (J Med Chem, 1980).

Legend:
[1] = system: Canis familiaris; experiment: Total time in minutes elapsed from the initiation of the change until return to the pretest value of blood pressure in coronary sinus of anesthetized dog at intravenous dosage of 1 mg/kg; format: functional, Canis lupus familiaris
[2] = system: Canis familiaris; experiment: Total time in minutes elapsed from the initiation of the change until return to the pretest value of heart rate in coronary sinus of anesthetized dog at intravenous dosage of 1 mg/kg; format: functional, Canis lupus familiaris
[3] = system: Canis familiaris; experiment: Total time in minutes elapsed from the initiation of the change until return to the pretest value of oxygen partial pressure in coronary sinus of anesthetized dog at intravenous dosage of 1 mg/kg; format: functional, Canis lupus familiaris
Procedure, shortened: (§1)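 Open-chest anesthetized dogs given compound by intravenous injection. Coronary sinus PO2 was monitored, and duration was the total time in minutes from the onset of the change until return to the pretest value.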

[4] = system: Canis familiaris; experiment: Tested for percent increase in coronary sinus partial pressure of oxygen (PO2) in open chest anesthetized dog at intravenous dosage of 1.00 mg/kg; format: functional, Canis lupus familiaris
[5] = system: Canis familiaris; experiment: Tested for the percent increase in aortic blood pressure (BP) in open chest anesthetized dog at intravenous dosage of 1.00 mg/kg; format: functional, Canis lupus familiaris, Artery
Procedure, shortened: (§2)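 Open-chest anesthetized dogs, compound given iv at the stated dose. Aortic blood pressure is reported as the change from the control (pre-dose) value. Other set-up follows the group's earlier cardiovascular protocol.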

[6] = Lethal dose in mice after intraperitoneal administration; format: toxicity, organism-based; details: mouse, in vivo, ip
Procedure, shortened: (§3)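 Male and female mice, three per dose group, were given the compound by the stated route in increments of 0.5 log doses. The LD50 was estimated as an approximate value.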

[7] = Lethal dose in mice after peroral administration; format: toxicity, organism-based; details: mouse, in vivo, po; procedure, shortened: as §3
[8] = system: Canis familiaris; experiment: Total time in minutes elapsed from the initiation of the change until return to the pretest value of blood pressure in coronary sinus of anesthetized dog at intravenous dosage of 10 mg/kg; format: functional, Canis lupus familiaris
[9] = system: Canis familiaris; experiment: Total time in minutes elapsed from the initiation of the change until return to the pretest value of heart rate in coronary sinus of anesthetized dog at intravenous dosage of 10 mg/kg; format: functional, Canis lupus familiaris
[10] = system: Canis familiaris; experiment: Total time in minutes elapsed from the initiation of the change until return to the pretest value of oxygen partial pressure in coronary sinus of anesthetized dog at intravenous dosage of 10 mg/kg; format: functional, Canis lupus familiaris; procedure, shortened: as §1
[11] = system: Canis familiaris; experiment: Tested for the percent increase in aortic blood pressure (BP) in open chest anesthetized dog at intravenous dosage of 10.00 mg/kg; format: functional, Canis lupus familiaris, Artery; procedure, shortened: as §2
[12] = system: Canis familiaris; experiment: Tested for percent increase in coronary sinus partial pressure of oxygen (PO2) in open chest anesthetized dog at intravenous dosage of 10.00 mg/kg; format: functional, Canis lupus familiaris
[13] = system: Canis familiaris; experiment: Total time in minutes elapsed from the initiation of the change until return to the pretest value of blood pressure in coronary sinus of anesthetized dog at intravenous dosage of 0.1 mg/kg; format: functional, Canis lupus familiaris
[14] = system: Canis familiaris; experiment: Total time in minutes elapsed from the initiation of the change until return to the pretest value of heart rate in coronary sinus of anesthetized dog at intravenous dosage of 0.1 mg/kg; format: functional, Canis lupus familiaris
[15] = system: Canis familiaris; experiment: Total time in minutes elapsed from the initiation of the change until return to the pretest value of oxygen partial pressure in coronary sinus of anesthetized dog at intravenous dosage of 0.1 mg/kg; format: functional, Canis lupus familiaris
[16] = system: Canis familiaris; experiment: Tested for percent increase in coronary sinus partial pressure of oxygen (PO2) in open chest anesthetized dog at intravenous dosage of 0.10 mg/kg; format: functional, Canis lupus familiaris; details: dose 0.1 mg/kg
[17] = system: Canis familiaris; experiment: Tested for the percent increase in aortic blood pressure (BP) in open chest anesthetized dog at intravenous dosage of 0.10 mg/kg; format: functional, Canis lupus familiaris, Artery; details: dose 0.1 mg/kg; procedure, shortened: as §2
[18] = system: Canis familiaris; experiment: tested for the percent increase in heart rate (HR) in open chest anesthetized dog at intravenous dosage of 0.10 mg/kg; format: functional, Canis lupus familiaris; details: dose 0.1 mg/kg
[19] = system: Canis familiaris; experiment: Total time in minutes elapsed from the initiation of the change until return to the pretest value of blood pressure in coronary sinus of anesthetized dog at intravenous dosage of 0.01 mg/kg; format: functional, Canis lupus familiaris
[20] = system: Canis familiaris; experiment: Total time in minutes elapsed from the initiation of the change until return to the pretest value of heart rate in coronary sinus of anesthetized dog at intravenous dosage of 0.01 mg/kg; format: functional, Canis lupus familiaris
[21] = system: Canis familiaris; experiment: Total time in minutes elapsed from the initiation of the change until return to the pretest value of oxygen partial pressure in coronary sinus of anesthetized dog at intravenous dosage of 0.01 mg/kg; format: functional, Canis lupus familiaris
[22] = system: Canis familiaris; experiment: Tested for percent increase in coronary sinus partial pressure of oxygen (PO2) in open chest anesthetized dog at intravenous dosage of 0.01 mg/kg; format: functional, Canis lupus familiaris
[23] = system: Canis familiaris; experiment: Tested for the percent increase in aortic blood pressure (BP) in open chest anesthetized dog at intravenous dosage of 0.01 mg/kg; format: functional, Canis lupus familiaris, Artery; procedure, shortened: as §2

| SMILES | LD50 [6] | LD50 [7] | Duration [8] | Duration [9] | Duration [10] | BP [11] | PO2 [12] | also measured |
| --- | --- | --- | --- | --- | --- | --- | --- | --- |
| CCCCCCNC(=O)[C@H]1OC(n2cnc3c(N)ncnc32)[C@H](O)[C@@H]1O (stereo not given in full) | 200 mg/kg | 500 mg/kg |  |  |  |  |  | Duration [1]: 0 min; Duration [2]: 6 min; Duration [3]: 40 min; PO2 [4]: 100%; BP [5]: 0% |
| Cc1cccc(OCC(O)CNC(=O)[C@H]2OC(n3cnc4c(N)ncnc43)[C@H](O)[C@@H]2O)c1 (stereo not given in full) | > 300 mg/kg | > 300 mg/kg |  |  |  |  |  | Duration [1]: 30 min; Duration [2]: 1 min; Duration [3]: 7 min; PO2 [4]: 42%; BP [5]: 3% |
| Cc1cccc(C)c1NC(=O)[C@H]1OC(n2cnc3c(N)ncnc32)[C@H](O)[C@@H]1O (stereo not given in full) | > 1000 mg/kg | > 1000 mg/kg | 30 min | 5 min | 30 min | 13% | 15% |  |
| CCC(=O)c1ccccc1NC(=O)[C@H]1OC(n2cnc3c(N)ncnc32)[C@H](O)[C@@H]1O (stereo not given in full) | > 1000 mg/kg | > 1000 mg/kg | 40 min | 40 min | 16 min | 5% | 39% |  |
| C=C(C)CNC(=O)[C@H]1OC(n2cnc3c(N)ncnc32)[C@H](O)[C@@H]1O (stereo not given in full) | 500 mg/kg | > 1000 mg/kg |  |  |  |  |  | Duration [13]: 15 min; Duration [14]: 60 min; Duration [15]: 60 min; PO2 [16]: 38%; BP [17]: 1%; HR [18]: 19% |
| C=CCNC(=O)[C@H]1O[C@@H](n2cnc3c(N)ncnc32)[C@H]2OC(C)(C)OC12 (stereo not given in full) | > 1000 mg/kg | > 1000 mg/kg |  |  |  |  |  | Duration [1]: 30 min; Duration [2]: 5 min; Duration [3]: 0 min; PO2 [4]: 0%; BP [5]: 14% |
| Nc1ncnc2c1ncn2[C@@H]1O[C@H](C(=O)NC2CC2)[C@@H](O)[C@H]1O | 2 mg/kg | 5 mg/kg |  |  |  |  |  | Duration [19]: 150 min; Duration [20]: 150 min; Duration [21]: 150 min; PO2 [22]: 136% |
| COc1ccccc1N1CCN(C(=O)[C@H]2OC(n3cnc4c(N)ncnc43)[C@H](O)[C@@H]2O)CC1 (stereo not given in full) | > 300 mg/kg | > 300 mg/kg | 60 min | 60 min | 15 min | 7% | 107% |  |
| CC(=O)OC1[C@@H](C(=O)NC2CC2)O[C@@H](n2cnc3c(N)ncnc32)[C@H]1OC(C)=O (stereo not given in full) | 5 mg/kg | 20 mg/kg |  |  |  |  |  | Duration [19]: 270 min; Duration [20]: 270 min; Duration [21]: 270 min; PO2 [22]: 67%; BP [23]: 31% |
| CCNC(=O)[C@H]1O[C@@H](n2cnc3c(N)ncnc32)[C@@H](OC(C)=O)C1OC(C)=O (stereo not given in full) | 2 mg/kg | 2 mg/kg |  |  |  |  |  | Duration [19]: 70 min; Duration [20]: 120 min; Duration [21]: 120 min; PO2 [22]: 52%; BP [23]: 12% |
| CCCONC(=O)[C@H]1OC(n2cnc3c(N)ncnc32)[C@H](O)[C@@H]1O (stereo not given in full) | 200 mg/kg | > 1000 mg/kg |  |  |  |  |  | Duration [13]: 13 min; Duration [14]: 3 min; Duration [15]: 60 min; PO2 [16]: 52%; BP [17]: 1%; HR [18]: 6% |
| Nc1ncnc2c1ncn2C1O[C@H](C(=O)N2CCOCC2)[C@@H](O)[C@H]1O (stereo not given in full) | > 300 mg/kg | > 300 mg/kg | 0 min | 0 min | 0 min | 0% | 0% |  |
| Nc1ncnc2c1ncn2C1O[C@H](C(=O)N2CCCCC2)[C@@H](O)[C@H]1O (stereo not given in full) | > 1000 mg/kg | > 1000 mg/kg | 20 min | 30 min | 8 min | 7% | 52% |  |
| CCC(CC)NC(=O)[C@H]1OC(n2cnc3c(N)ncnc32)[C@H](O)[C@@H]1O (stereo not given in full) | 50 mg/kg | > 300 mg/kg |  |  |  |  |  | Duration [13]: 110 min; Duration [14]: 110 min; Duration [15]: 110 min; PO2 [16]: 28%; BP [17]: 9%; HR [18]: 11% |
